CASP6 VEID inh = blocks human caspase-6 cleavage activity | P55212 | purified caspase-6, Z-VEID-R110 cleavage fluorescence | inhibition, % at 12.5 µM | 350,000 compounds, 0.53% hits | AID 686996;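 active = mean inhibition across replicates at least about 35%, with every replicate also reaching that limit, limit read from the data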
Target sequence (P55212 24-179 limits assumed): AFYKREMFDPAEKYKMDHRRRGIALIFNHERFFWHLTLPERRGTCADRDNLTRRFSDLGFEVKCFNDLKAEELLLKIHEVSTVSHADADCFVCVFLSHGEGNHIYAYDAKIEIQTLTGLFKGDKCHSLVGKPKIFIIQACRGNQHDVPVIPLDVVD
Target sequence (P55212 194-293 limits assumed): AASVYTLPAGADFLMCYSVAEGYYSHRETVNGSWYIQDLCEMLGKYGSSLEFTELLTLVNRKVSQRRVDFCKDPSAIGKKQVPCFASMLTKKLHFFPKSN
TDP2 absorb = TDP2 (human) inhibition, absorbance primary screen; inhibition, % at 12.8 µM; 370,000 compounds, 0.34% hits; recombinant TDP2, T5PNP hydrolysis, p-nitrophenol absorbance 415 nm; O95551;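 active = inhibition above the mean of all tested compounds plus 3 SD, set per campaign, cut at about 25% in these data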
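System – recombinant human TDP2 · Quantity – TDP2 enzyme at 120 nM final · Doses – single concentration, 12.8 µM nominal, with 1% DMSO · Incubation – 2 h at 37 °C · Measured by – epi absorbance of p-nitrophenol freed from T5PNP by hydrolysis · Read-out – % inhibition relative to enzyme-containing and enzyme-free wells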
MBD2 inh = blocks human MBD2 binding to methylated DNA. Q9UBB5. TR-FRET, MBD2 binding to methylated oligonucleotide. inhibition, % at 4.4 µM. 370,000 compounds, 0.31% hits. AID 686964; in the data active = inhibition above about 13%
Target sequence (Q9UBB5 whole entry, looked up): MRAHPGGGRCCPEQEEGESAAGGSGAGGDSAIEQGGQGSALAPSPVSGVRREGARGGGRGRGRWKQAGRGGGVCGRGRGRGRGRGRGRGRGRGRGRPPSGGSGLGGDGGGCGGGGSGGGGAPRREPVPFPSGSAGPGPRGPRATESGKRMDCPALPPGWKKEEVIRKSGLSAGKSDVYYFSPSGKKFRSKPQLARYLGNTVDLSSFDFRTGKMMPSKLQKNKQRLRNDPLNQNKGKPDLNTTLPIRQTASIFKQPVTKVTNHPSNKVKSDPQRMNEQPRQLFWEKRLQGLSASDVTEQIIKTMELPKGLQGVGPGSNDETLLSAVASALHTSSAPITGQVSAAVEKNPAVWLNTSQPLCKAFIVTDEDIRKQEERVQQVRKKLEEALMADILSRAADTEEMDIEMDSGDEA
UHRF1 binding = blocks human UHRF1 binding to methylated DNA; UHRF1 binding to methylated oligo, TR-FRET; 370,000 compounds, 0.75% hits; Q96T88; AID 687016; inhibition, % at 4.4 µM; in the data active = inhibition above about 21%;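 note: UHRF1 SRA domain binding a hemimethylated CpG hairpin DNA probe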
LEDGF integ inh = blocks HIV-1 LEDGF/p75-dependent DNA integration | TR-FRET IN-LEDGF/p75 DNA integration, Eu/Cy5 | inhibition, % at 3.7 µM | 370,000 compounds, 0.64% hits | AID 743269;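 active = inhibition above the screen-wide mean plus 3 SD, cut at about 13% in these data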;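 note: signal is the Cy5 over europium emission ratio at 671 and 618 nm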
NSD2 HMT inh = NSD2 (human) methyltransferase inhibition. O96028. NSD2 peptide methylation, AlphaScreen, 120 min. inhibition, % at 12.5 µM. 310,000 compounds, 0.54% hits. AID 743445; in the data active = inhibition above about 50%
TDP2 confirm = confirmation of human TDP2 inhibitors; 1,100 compounds, 22% hits; inhibition, % at 12.8 µM; shares compounds with TDP2 absorb; recombinant human TDP2, absorbance read-out; in the data active = inhibition above about 25%
IN multimer act = counter-screen for LEDGF/p75 integration inhibitors: HIV-1 integrase multimerization activators. activation, % at 7.7 µM. 2,000 compounds, 17% hits. shares compounds with LEDGF integ inh. AID 1053131. TR-FRET HIV-1 integrase multimerization, biochemical; in the data active = activation above about 8.9%
TRFRET interf = counter-screen for LEDGF/p75 integration inhibitors: TR-FRET optical interference; shares compounds with LEDGF integ inh; TR-FRET optical interference counterscreen, HIV-1 IN multimerization; inhibition, % at 7.7 µM; 2,000 tested, under 10 active; AID 1053135;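 active = inhibition above the mean over all tested compounds plus 3 SD, which no compound reached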
IN-LEDGF confirm = confirmation of HIV-1 LEDGF/p75-dependent integration inhibitors. TR-FRET LEDGF/p75-dependent HIV-1 integration, biochemical. 2,000 compounds, 36% hits. shares compounds with LEDGF integ inh. inhibition, % at 3.7 µM; in the data active = inhibition above about 14%
Alpha artifact = interferes with AlphaScreen signal, flagging NSD2 false positives; 1,500 compounds, 9.4% hits; AID 1053174; AlphaScreen artifact counterscreen, preloaded methylated H4 peptide; AC35, µM (top dose mostly 10 µM); shares compounds with NSD2 HMT inh; call rule not given here
Of the large screens only hits and unclear results are named; the others gave an inactive call (follow-up assays come after a bar, where shown). This is a sample that favours compounds with a hit; in the whole collection about 1.8% have one here.

CCCCCN(C(=O)CCC(=O)OCC(=O)N(C)C1CCCCC1)c1c(N)n(CCCC)c(=O)[nH]c1=O	none
Cc1oc2c(c1C(=O)c1ccccc1)C(=O)C(=O)c1ccccc1-2	TDP2 absorb 38.5, NSD2 HMT inh 50.2 (no result: CASP6 VEID inh) | TDP2 confirm 54.7 | Alpha artifact inactive
CC(=O)N(C1=C(N2CCOCC2)C(=O)c2ccccc2C1=O)c1ccc(C(=O)O)cc1	CASP6 VEID inh 70, TDP2 absorb 40, LEDGF integ inh 17 | TDP2 confirm inactive | IN multimer act inactive | TRFRET interf inactive | IN-LEDGF confirm 17
O=C(NCCCN1CCCC1)c1ccc2c(c1)N(Cc1ccccc1F)C(=O)c1ccccc1S2=O (stereo not drawn)	none
COC(=O)c1ccc(-c2ccc(C(c3c(C)[nH][nH]c3=O)c3c(C)[nH][nH]c3=O)o2)cc1	CASP6 VEID inh 39.9, TDP2 absorb 25.5, NSD2 HMT inh 53.1 | TDP2 confirm 25.4 | Alpha artifact inactive
CCc1ccc(S(=O)(=O)/N=C2\C=C(Nc3cccc(C(=O)O)c3)C(=O)c3ccccc32)cc1	CASP6 VEID inh 99.5, TDP2 absorb 69.2, LEDGF integ inh 47.4, NSD2 HMT inh 132.3 | TDP2 confirm 73.8 | IN multimer act inactive | TRFRET interf inactive | IN-LEDGF confirm 74.2 | Alpha artifact 9.25µM
C[C@@H]1CCCCO[C@@H](CN(C)S(=O)(=O)c2ccc(F)cc2)[C@H](C)CN([C@@H](C)CO)C(=O)c2cc(NC(=O)c3ccccc3)ccc2O1	none (no result: TDP2 absorb, MBD2 inh, UHRF1 binding, LEDGF integ inh, NSD2 HMT inh)
COc1ccccc1-c1ccc(SCC(=O)NC2CCCCC2)nn1	none
NS(=O)(=O)c1ccc(NC2=CC(=O)C(=O)c3ccccc32)cc1	CASP6 VEID inh 68.3, TDP2 absorb 60.9, LEDGF integ inh 31.9, NSD2 HMT inh 57.8 | TDP2 confirm 63.1 | IN multimer act inactive | TRFRET interf inactive | IN-LEDGF confirm 61.6 | Alpha artifact inactive
S=C(NCc1ccncc1)Nc1cccc(Cl)c1	none (no result: CASP6 VEID inh)
CCOc1ccc(NC2=C(OC)C(=O)c3ccccc3C2=O)cc1	TDP2 absorb 26.4, NSD2 HMT inh 53.0 (no result: CASP6 VEID inh) | TDP2 confirm inactive | Alpha artifact 3.74µM
Cc1cccc(C(=O)NCc2nnc(SCC(=O)Nc3nncs3)n2C)c1	none
Cc1ccc(S(=O)(=O)Nc2ccc3c(c2)C(=O)N([C@@H](C)CO)C[C@@H](C)[C@@H](CN(C)S(=O)(=O)c2ccccc2)OCCCC[C@@H](C)O3)cc1	none (no result: TDP2 absorb, MBD2 inh, UHRF1 binding, LEDGF integ inh, NSD2 HMT inh)
COc1cccc(/C=N/Nc2nnc(C)n2N)c1O	TDP2 absorb 41, LEDGF integ inh 48 | TDP2 confirm inactive | IN multimer act inactive | TRFRET interf inactive | IN-LEDGF confirm inactive
COc1ccc(NC(=S)Nc2ccc3nsnc3c2)cc1	TDP2 absorb 75.6, LEDGF integ inh 52.0, NSD2 HMT inh 136.6 (no result: CASP6 VEID inh) | TDP2 confirm 80.3 | IN multimer act 15.9 | TRFRET interf inactive | IN-LEDGF confirm 73.9 | Alpha artifact inactive
O=C1C=C(N2CCCCC2)c2ccccc2C1=O	CASP6 VEID inh 99.6, TDP2 absorb 69.8, LEDGF integ inh 28.9, NSD2 HMT inh 114.1 | TDP2 confirm 85.1 | IN multimer act inactive | TRFRET interf inactive | IN-LEDGF confirm 67.2 | Alpha artifact inactive
CCN(CC)CCCNc1ccc2ncn3c4ccc(O)cc4c(=O)c1c23	TDP2 absorb 86.5, LEDGF integ inh 36.5, NSD2 HMT inh 64.3 | TDP2 confirm 28.1 | IN multimer act 20.0 | TRFRET interf inactive | IN-LEDGF confirm 13.6 | Alpha artifact inactive
COC1=C(Nc2ccc(OC)cc2)C(=O)c2ccccc2C1=O	TDP2 absorb 60.3, LEDGF integ inh 18.0, NSD2 HMT inh 65.6 (no result: CASP6 VEID inh) | TDP2 confirm inactive | IN multimer act inactive | TRFRET interf inactive | IN-LEDGF confirm inactive | Alpha artifact 5.5µM
Cc1ccccc1CN1CCN(C(=O)c2ccco2)CC1	TDP2 absorb 27.6, NSD2 HMT inh 56.1 | TDP2 confirm inactive | Alpha artifact inactive
COCC1CCCCN1C(=O)CCCn1nnnc1CN1CCC(C)CC1 (stereo not drawn)	none
Cc1ccc2cccc(OC(=O)c3c(F)cccc3Cl)c2n1	none
C=C1[C@@H](C)CN[C@@H]1CCO	none (no result: NSD2 HMT inh)
CC1CCCC(NC(=O)COC(=O)c2ccc([N+](=O)[O-])o2)C1C (stereo not drawn)	none
COc1ccc(S(=O)(=O)Nc2cc(SCC(=O)O)c(O)c3ccccc23)cc1	CASP6 VEID inh 93.3, TDP2 absorb 43.3, LEDGF integ inh 20.8, NSD2 HMT inh 121.1 | TDP2 confirm 50.1 | IN multimer act inactive | TRFRET interf inactive | IN-LEDGF confirm 33.0 | Alpha artifact inactive
COc1ccc(S(=O)(=O)N(C)CC(=O)NCCN2CCOCC2)cc1C	none
CCCN(C)C[C@H]1OCCCC[C@H](C)Oc2ccc(NS(=O)(=O)c3ccc(C)cc3)cc2C(=O)N([C@@H](C)CO)C[C@@H]1C	none (no result: TDP2 absorb, MBD2 inh, UHRF1 binding, LEDGF integ inh, NSD2 HMT inh)
Cc1nnc(N/N=C/c2ccccc2F)n1N	TDP2 absorb 50, LEDGF integ inh 56 | TDP2 confirm inactive | IN multimer act inactive | TRFRET interf inactive | IN-LEDGF confirm inactive
COc1cccc(OC)c1C(=O)Nc1ccc(N2CCN(C(=O)c3cccs3)CC2)cc1	none
Nc1c2c(=O)[nH]c(O)cc2nn1-c1ccccc1	CASP6 VEID inh 39.8, TDP2 absorb 89.2, LEDGF integ inh 16.3, NSD2 HMT inh 99.6 | TDP2 confirm 76.6 | IN multimer act inactive | TRFRET interf inactive | IN-LEDGF confirm inactive | Alpha artifact inactive
COc1ccc(/C=C2\SC(N)=NC2=O)cc1Br	none
Cc1ccc2c(c1C)-c1c(ccc(C)c1C)C(=O)C2=O	TDP2 absorb 79.3, LEDGF integ inh 14.1, NSD2 HMT inh 85.2 | TDP2 confirm 67.3 | IN multimer act inactive | TRFRET interf inactive | IN-LEDGF confirm 68.8 | Alpha artifact inactive
Cc1nnc(N/N=C/c2cccc(C(F)(F)F)c2)n1N	TDP2 absorb 82, LEDGF integ inh 57 | TDP2 confirm inactive | IN multimer act inactive | TRFRET interf inactive | IN-LEDGF confirm inactive
C[C@@H]1CN([C@@H](C)CO)C(=O)c2cc(/C=C/c3ccccc3)cnc2O[C@H]1CN(C)Cc1ccccc1	none (no result: TDP2 absorb, MBD2 inh, UHRF1 binding, LEDGF integ inh, NSD2 HMT inh)

High-throughput results: PubChem BioAssay, several laboratories
